Experimental data reported in ChEMBL document CHEMBL1142666, “Novel [2',5'-bis-O-(tert-butyldimethylsilyl)-beta-D-ribofuranosyl]- 3'-spiro-5''-(4''-amino-1'',2''-oxathiole-2'',2" -dioxide) derivatives with anti-HIV-1 and anti-human-cytomegalovirus activity” (J Med Chem, 2005).

Columns and labels:
Details in all cases: Homo sapiens
[1] = test system: MT4; experiment: Cytostatic concentration required to inhibit MT-4 cell proliferation; type: functional
Summary of the method: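 Mock-infected MT-4 cells (3 × 10^5/mL) incubated with compound dilutions for 5 days. Viable cells counted by trypan blue exclusion. CC50 = concentration reducing viable MT-4 cell number by 50%.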

[2] = test system: HEL; experiment: Minimal cytotoxic concentration required to cause microscopically visible alteration of cell morphology in HEL Cells; type: functional
Summary of the method: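 Uninfected HEL cells exposed to compound. Minimum cytotoxic concentration is the lowest level giving a microscopically detectable change in cell morphology.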

[3] = test system: CCRF-CEM; experiment: Effective concentration required to inhibit HIV-2 ROD in CEM cell culture; type: functional, cell-based
Summary of the method: (§1)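 CEM cells (4 × 10^5/mL) infected at ~100 CCID50/mL and mixed with compound dilutions. Giant cell formation scored microscopically at day 4. EC50 = concentration inhibiting virus-induced cytopathicity by 50%.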

[4] = test system: CCRF-CEM; experiment: Effective concentration required to inhibit HIV-1 IIIB in CEM cell culture; type: functional, cell-based; summary of the method: as §1
[5] = test system: MT4; experiment: Effective concentration required to inhibit HIV-2 ROD in MT-4 cell culture; type: functional, cell-based
Summary of the method: (§2)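 MT-4 cells (3 × 10^5/mL) infected at ~100 CCID50/mL and mixed with compound dilutions. Cytopathicity read by trypan blue exclusion at day 5. EC50 = concentration giving 50% protection against virus-induced loss of viability.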

[6] = test system: MT4; experiment: Effective concentration required to inhibit HIV-1 IIIB in MT-4 cell culture; type: functional, cell-based; summary of the method: as §2
[7] = test system: HEL; experiment: Effective concentration required to inhibit HCMV Davis in HEL Cells; type: functional, cell-based
Summary of the method: (§3)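 Confluent HEL cells infected with HCMV at 100 PFU/well. After 1-2 h, residual virus removed and MEM with 2% inactivated FCS added, with compound in duplicate at 5-fold dilution steps. After 7 days at 37 °C in 5% CO2, cells fixed with ethanol and Giemsa-stained; plaques or CPE scored microscopically. IC50 interpolated graphically; mean of two independent experiments.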

[8] = test system: CCRF-CEM; experiment: Cytostatic concentration of the cell proliferation; type: functional
[9] = test system: HEL; experiment: Cytostatic concentration required to inhibit HEL cell proliferation; type: functional
Summary of the method: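 HEL fibroblasts seeded at 5 × 10^3 cells/well and grown 24 h, then given compound in duplicate. After 3 days at 37 °C in 5% CO2, cell number read on a Coulter counter. CC50 = concentration reducing cell growth by 50%.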

[10] = test system: HEL; experiment: Effective concentration required to inhibit HCMV AD-169 in HEL Cells; type: functional, cell-based; summary of the method: as §3
[11] = test system: CCRF-CEM; experiment: Cytostatic concentration required to inhibit CEM cell proliferation; type: functional
Summary of the method: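 CEM cells, mock-infected, grown with serial compound dilutions for 4 days. CC50 taken as the concentration that inhibits CEM cell proliferation by 50%.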

EC50 [3] [µM]	EC50 [4] [µM]	EC50 [7] [µM]	EC50 [10] [µM]	Compound	CC50 [1] [µM]	MCC [2] [µM]	EC50 [5] [µM]	EC50 [6] [µM]	CC50 [8] [µM]	CC50 [9] [µM]	CC50 [11] [µM]
> 10	5	29	> 16	Cc1cn([C@@H]2O[C@H](CO[Si](C)(C)C(C)(C)C)[C@@]3(OS(=O)(=O)C=C3NCCC(N)=O)[C@H]2O[Si](C)(C)C(C)(C)C)c(=O)n(C)c1=O	20	≥ 80	> 10	> 10	21	14.8	–
> 10	> 10	8	> 16	Cc1cn([C@@H]2O[C@H](CO[Si](C)(C)C(C)(C)C)[C@@]3(OS(=O)(=O)C=C3NCCC(=O)O)[C@H]2O[Si](C)(C)C(C)(C)C)c(=O)n(C)c1=O	11.5	80	> 50	> 50	–	34	19.4
> 2	> 2	2	> 3.2	Cc1cn([C@@H]2O[C@H](CO[Si](C)(C)C(C)(C)C)[C@@]3(OS(=O)(=O)C=C3NC(N)=O)[C@H]2O[Si](C)(C)C(C)(C)C)c(=O)n(C)c1=O	3.7	16	> 2	> 2	–	11	4.36
> 2	0.24	0.32	0.29	CCOC(=O)CN1C(=O)CN(C(=O)NC2=CS(=O)(=O)O[C@@]23[C@@H](CO[Si](C)(C)C(C)(C)C)O[C@@H](n2cc(C)c(=O)n(C)c2=O)[C@@H]3O[Si](C)(C)C(C)(C)C)C1=O	1.43	≥ 3.2	> 2	0.88	–	2.5	1.42
> 10	0.7	10	10	Cc1cn([C@@H]2O[C@H](CO[Si](C)(C)C(C)(C)C)[C@@]3(OS(=O)(=O)C=C3NC(=O)C(=O)N3CCC3)[C@H]2O[Si](C)(C)C(C)(C)C)c(=O)n(C)c1=O	17.4	65	> 50	0.8	–	84.4	21.6
